In ChEMBL document CHEMBL3525906, “A comprehensive assessment of repaglinide metabolic pathways: impact of choice of in vitro system and relative enzyme contribution to in vitro clearance” (Drug Metab Dispos, 2012):

Key:
[1] = tested on: Liver microsome; test: Drug metabolism in human liver microsomes assessed as 3'-hydroxy repaglinide formation measured per mg of protein at 0.5 to 150 uM by LC-MS/MS method; assay type: ADME
[2] = Drug metabolism in human hepatocytes assessed as 3'-hydroxy repaglinide formation by LC-MS/MS method; assay type: ADME, cell-based, Hepatocyte
[3] = tested on: Hepatocyte; test: Unbound intrinsic clearance in human hepatocytes assessed as 3'-hydroxy repaglinide formation measured per 10^6 cells at 0.5 to 150 uM by LC-MS/MS method; assay type: ADME, cell-based
[4] = tested on: Liver microsome; test: Unbound intrinsic clearance in human liver microsomes assessed as 3'-hydroxy repaglinide formation measured per mg of protein at 0.5 to 150 uM by LC-MS/MS method; assay type: ADME
Procedure, shortened: (§1)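 Pooled HLM, 0.3 mg/ml, in 0.1 M phosphate pH 7.4 with 10 mM MgCl2 and NADPH regenerating system. Repaglinide at 8 levels, 0.5-150 μM; 37°C, 10 min. Metabolites by LC-MS/MS against authentic standards; fu_inc 0.85. Duplicates on three occasions.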

[5] = target: T1, Cytochrome P450 3A4 (Homo sapiens, UniProt P08684); test: Unbound intrinsic clearance in human recombinant CYP3A4 expressed in insect cells assessed as enzyme-mediated 3'-hydroxy repaglinide formation per nanomole of protein at 0.5 to 150 uM by LC-MS/MS method; assay type: ADME
T1 sequence (P08684 whole entry): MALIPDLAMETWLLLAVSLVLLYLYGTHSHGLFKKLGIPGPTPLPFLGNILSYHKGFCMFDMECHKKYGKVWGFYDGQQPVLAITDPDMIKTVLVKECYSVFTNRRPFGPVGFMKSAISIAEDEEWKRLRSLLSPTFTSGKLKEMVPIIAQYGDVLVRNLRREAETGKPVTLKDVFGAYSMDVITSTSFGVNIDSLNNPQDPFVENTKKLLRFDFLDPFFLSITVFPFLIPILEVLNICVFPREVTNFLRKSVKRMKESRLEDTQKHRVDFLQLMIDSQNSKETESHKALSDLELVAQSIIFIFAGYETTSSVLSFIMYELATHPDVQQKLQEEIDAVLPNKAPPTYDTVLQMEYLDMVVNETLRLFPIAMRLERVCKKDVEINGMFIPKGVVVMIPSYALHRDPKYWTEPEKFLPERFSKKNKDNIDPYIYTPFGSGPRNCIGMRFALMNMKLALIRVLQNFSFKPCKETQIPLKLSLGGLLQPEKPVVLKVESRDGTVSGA

[6] = tested on: Hepatocyte; test: Drug metabolism in human hepatocytes assessed as glucuronide formation measured per 10^6 cells at 0.5 to 150 uM by LC-MS/MS method; assay type: ADME, cell-based
[7] = tested on: Hepatocyte; test: Drug metabolism in human hepatocytes assessed as 2-despiperidyl-2-amino repaglinide formation measured per 10^6 cells at 0.5 to 150 uM by LC-MS/MS method; assay type: ADME, cell-based
[8] = target: T2, Cytochrome P450 2C8 (Homo sapiens, UniProt P10632); test: Fraction metabolism via CYP2C8 in human hepatocytes; assay type: ADME, cell-based, Hepatocyte
T2 sequence (P10632 whole entry): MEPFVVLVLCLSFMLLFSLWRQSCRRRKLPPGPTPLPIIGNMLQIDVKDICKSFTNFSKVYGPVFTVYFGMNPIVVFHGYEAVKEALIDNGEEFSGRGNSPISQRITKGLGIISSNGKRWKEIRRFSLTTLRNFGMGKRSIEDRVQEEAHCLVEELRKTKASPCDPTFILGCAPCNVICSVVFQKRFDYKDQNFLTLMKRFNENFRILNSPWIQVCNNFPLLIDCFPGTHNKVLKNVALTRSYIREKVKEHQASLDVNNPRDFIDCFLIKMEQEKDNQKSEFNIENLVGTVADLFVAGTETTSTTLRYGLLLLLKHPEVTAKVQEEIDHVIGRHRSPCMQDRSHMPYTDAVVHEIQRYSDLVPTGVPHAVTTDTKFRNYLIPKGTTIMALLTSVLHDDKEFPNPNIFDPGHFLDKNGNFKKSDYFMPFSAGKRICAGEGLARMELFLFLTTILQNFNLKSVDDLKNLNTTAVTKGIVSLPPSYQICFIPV

[9] = Fraction metabolism via UGT in human hepatocytes; assay type: ADME, cell-based, Hepatocyte
[10] = target: T1, Cytochrome P450 3A4; test: Fraction metabolism via CYP3A4 in human liver microsomes; assay type: ADME
[11] = species on record: Homo sapiens; test: Drug metabolism in human patient assessed as fold change in metabolite M2/M1 AUC ratio at 0.25 mg co-treated with telithromycin and montelukast relative to telithromycin and montelukast non-treated patient; assay type: ADME, organism-based; details: in vivo
[12] = species on record: Homo sapiens; test: Drug metabolism in human patient assessed as fold change in metabolite M2/M4 AUC ratio at 0.25 mg co-treated with gemfibrozil on various time intervals relative to gemfibrozil non-treated patient; assay type: ADME, organism-based; details: in vivo
[13] = species on record: Homo sapiens; test: Drug metabolism in human patient assessed as fold change in metabolite M2/M4 AUC ratio at 0.25 mg co-treated with atorvastatin relative to atorvastatin non-treated patient; assay type: ADME, organism-based; details: in vivo
[14] = species on record: Homo sapiens; test: Ratio of AUC in human patient at 0.25 mg to AUC in human patient at 0.25 mg co-treated with gemfibrozil; assay type: ADME, organism-based; details: in vivo
[15] = species on record: Homo sapiens; test: Ratio of AUC in human patient at 0.25 mg to AUC in human patient at 0.25 mg co-treated with itraconazole; assay type: ADME, organism-based; details: in vivo
[16] = species on record: Homo sapiens; test: Ratio of AUC in human patient at 0.25 mg to AUC in human patient at 0.25 mg co-treated with gemfibrozil and itraconazole; assay type: ADME, organism-based; details: in vivo
[17] = species on record: Homo sapiens; test: Ratio of AUC in variable OATP1B1 genotype human patient at 0.25 mg to AUC in ariable OATP1B1 genotype human patient at 0.25 mg co-treated with gemfibrozil on various time intervals; assay type: ADME, organism-based; details: in vivo
[18] = species on record: Homo sapiens; test: Ratio of AUC in human patient at 0.25 mg to AUC in human patient at 0.25 mg co-treated with telithromycin; assay type: ADME, organism-based; details: in vivo
[19] = species on record: Homo sapiens; test: Ratio of AUC in human patient at 0.25 mg to AUC in human patient at 0.25 mg co-treated with clarithromycin; assay type: ADME, organism-based; details: in vivo
[20] = species on record: Homo sapiens; test: Ratio of AUC in human patient at 0.25 mg to AUC in human patient at 0.25 mg co-treated with trimethoprim; assay type: ADME, organism-based; details: in vivo
[21] = species on record: Homo sapiens; test: Ratio of AUC in human patient at 0.25 mg to AUC in human patient at 0.25 mg co-treated with cyclosporine; assay type: ADME, organism-based; details: in vivo
[22] = species on record: Homo sapiens; test: Drug metabolism in variable SLCO1B1 genotype containing human patient assessed as fold change in metabolite M2/M1 AUC ratio at 0.25 mg co-treated with gemfibrozil relative to gemfibrozil non-treated patient; assay type: ADME, organism-based; details: in vivo
[23] = Drug metabolism in human hepatic S9 fraction assessed as 2-despiperidyl-2-amino repaglinide formation by LC-MS/MS method; assay type: ADME, Liver
[24] = tested on: Hepatocyte; test: Unbound intrinsic clearance in human hepatocytes assessed as 2-despiperidyl-2-amino repaglinide formation measured per 10^6 cells at 0.5 to 150 uM by LC-MS/MS method; assay type: ADME, cell-based
[25] = target: Cytochrome P450 3A5 (Homo sapiens, UniProt P20815); test: Unbound intrinsic clearance in human recombinant CYP3A5 expressed in insect cells assessed as enzyme-mediated 2-despiperidyl-2-amino repaglinide formation per nanomole of protein at 0.5 to 150 uM by LC-MS/MS method; assay type: ADME
Cytochrome P450 3A5, sequence (P20815 whole entry): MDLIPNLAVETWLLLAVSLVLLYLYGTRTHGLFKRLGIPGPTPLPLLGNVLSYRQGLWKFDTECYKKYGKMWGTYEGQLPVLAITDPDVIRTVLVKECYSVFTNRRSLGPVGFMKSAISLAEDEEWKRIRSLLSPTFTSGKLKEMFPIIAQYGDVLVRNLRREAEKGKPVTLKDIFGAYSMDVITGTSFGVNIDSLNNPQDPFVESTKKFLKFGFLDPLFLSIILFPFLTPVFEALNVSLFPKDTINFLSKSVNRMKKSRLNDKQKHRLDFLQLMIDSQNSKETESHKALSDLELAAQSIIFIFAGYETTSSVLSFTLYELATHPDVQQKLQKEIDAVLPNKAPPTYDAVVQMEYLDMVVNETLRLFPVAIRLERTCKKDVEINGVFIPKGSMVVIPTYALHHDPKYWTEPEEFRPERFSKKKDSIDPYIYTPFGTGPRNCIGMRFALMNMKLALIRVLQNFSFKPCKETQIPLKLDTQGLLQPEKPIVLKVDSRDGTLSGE

[26] = Drug metabolism in human hepatic S9 fraction assessed as glucuronide formation measured per mg of protein at 0.5 to 150 uM by LC-MS/MS method; assay type: ADME, Liver; details: s9, 150 µM
[27] = tested on: Liver microsome; test: Drug metabolism in human liver microsomes assessed as glucuronide formation by LC-MS/MS method; assay type: ADME
[28] = Drug metabolism in human hepatic S9 fraction assessed as glucuronide formation by LC-MS/MS method; assay type: ADME, Liver
[29] = tested on: Liver microsome; test: Drug metabolism in human liver microsomes assessed as 2-despiperidyl-2-(5-carboxypentylamine) repaglinide formation measured per mg of protein at 0.5 to 150 uM by LC-MS/MS method; assay type: ADME
[30] = Drug metabolism in human hepatic S9 fraction assessed as 2-despiperidyl-2-(5-carboxypentylamine) repaglinide formation measured per mg of protein at 0.5 to 150 uM by LC-MS/MS method; assay type: ADME, Liver; details: s9, 150 µM
[31] = Drug metabolism in human hepatic S9 fraction assessed as 2-despiperidyl-2-(5-carboxypentylamine) repaglinide formation by LC-MS/MS method; assay type: ADME, Liver
[32] = tested on: Liver microsome; test: Unbound intrinsic clearance in human liver microsomes assessed as 2-despiperidyl-2-(5-carboxypentylamine) repaglinide formation measured per mg of protein at 0.5 to 150 uM by LC-MS/MS method; assay type: ADME; procedure, shortened: as §1

Vmax [1]: 130 pmol/min/mg | Km [2]: 13 µM | CL free [3]: 2.4 uL/min/10^6cells | CL free [4]: 18 µL/min/mg | CL free [5]: 2 µL/min/nmol | Vmax [6]: 5.7 pmol/min/10^6cells | Vmax [7]: 23 pmol/min/10^6cells | Fm [8]: 0.49 | Fm [9]: 0.02 | Fm [10]: 0.2 | fold change (FC) [11]: 4.3 | fold change (FC) [12]: 0.94 | fold change (FC) [13]: 0.87 | Ratio [14]: 8.1 | Ratio [15]: 1.4 | Ratio [16]: 19 | Ratio [17]: 1 | Ratio [18]: 1.8 | Ratio [19]: 1.4 | Ratio [20]: 1.6 | Ratio [21]: 2.4 | fold change (FC) [22]: 0.38 | Km [23]: 58 µM | CL free [24]: 0.75 uL/min/10^6cells | CL free [25]: 1.4 µL/min/nmol | Vmax [26]: 46 pmol/min/mg | Km [27]: 37 µM | Km [28]: 47 µM | Vmax [29]: 28 pmol/min/mg | Vmax [30]: 94 pmol/min/mg | Km [31]: 47 µM | CL free [32]: 1.4 µL/min/mg
SMILES: CCOc1cc(CC(=O)N[C@@H](CC(C)C)c2ccccc2N2CCCCC2)ccc1C(=O)O [REPAGLINIDE]
